From article PMC5820113 (Neuropharmacology, 2017)
Like-named read-outs stand apart in the source and are kept apart here.

Key:
METH self-administration [1] = conditions: cited from earlier work
[2] = system: cocaine self-administration; conditions: cited from earlier work
sigma-1 receptors = conditions: ref Cao et al, 2016, cited from earlier work; for sigma-1/DAT binding ratio: ratio of binding affinities, Hiranita et al, 2017
[3] = mouse, previously conducted; ref Supplemental Material; cited from earlier work
[4] = Phase I metabolic stability in rat liver microsomes; assay type: in vitro ADME
METH self-administration [5] = test: Intravenous METH self-administration, short access; assay type: in vivo, rat; conditions: for reduction of METH intake: ShA rats (Supplemental Figure S2)
Outline: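 Rats (225-275 g at start, reverse light cycle, free food/water) trained on i.v. METH, 10-15 sessions, then 10 FR1 sessions of 1 h (ShA) or 6 h (LgA) access. Test compound i.p. (vehicle up to 100 mg/kg), 30 min or 1 h pretreatment, then FR1 session; Latin-square, within-subjects. Mean ± SEM; ANOVA or paired t-test vs vehicle, Holm-Sidak.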

locomotion [6] = test: Locomotion during saccharin self-administration; assay type: in vivo, rat; conditions: rats (Supplemental Figure S3)
brain stimulation reward = conditions: cited from earlier work
[7] = system: cocaine-induced locomotion; conditions: ref Zhang et al, 2017; cited from earlier work
[8] = system: cocaine-induced reinstatement; conditions: ref Zhang et al, 2017; cited from earlier work
locomotion [9] = conditions: cited from earlier work
[10] = system: sucrose self-administration; conditions: rats; ref Zhang et al, 2017; cited from earlier work
[11] = system: saccharin self-administration; test: Saccharin self-administration; assay type: in vivo, rat; conditions: rats (Supplemental Figure S3)
[12] = biological target: dopamine transporter (DAT); conditions: read-out: Ki, DAT affinity; ref Cao et al, 2016; Zhang et al, 2017; cited from earlier work
[13] = ref Cao et al, 2016; cited from earlier work
[14] = Plasma and brain levels after single i.p. dose in rats; assay type: in vivo; conditions: rat
Outline: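 Rats given a single 10 mg/kg i.p. dose, freshly prepared in 10% DMSO and 10% Tween 80 diluted with sterile saline. At 30 and 120 min (n = 3 per time point), CO2 euthanasia. Heparinized cardiac-puncture blood was spun at once for plasma. Brain was dissected and flash-frozen at -80°C.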

[15] = rats, ref Hiranita et al, 2014, 2017
[16] = 10 mg/kg i.p., 30 min post-administration
[17] = 10 mg/kg i.p., 2 h (120 min) post-administration
[18] = all doses tested i.p. (JJC8-088 3, 10, 30 mg/kg; JJC8-089 1, 3, 10, 30 mg/kg)
[19] = 100 mg/kg i.p., 1 h pretreatment, vs vehicle
[20] = 10-30 mg/kg, ref Zhang et al (2017)

Row | Structure (SMILES) | sigma-1/DAT binding ratio (sigma-1 receptors) | half-life [4] [min] | METH intake, LgA rats entire 6 h session (METH self-administration [5]; 30 mg/kg i.p., vs vehicle) | reduction of METH intake (METH self-administration [5]) [%] | locomotion (locomotion [6]) | saccharin (sweetened water) self-administration [11] | Ki [12] [nM] | brain level [14, 16] | brain level [14, 17] | further results
1 | NC(=O)C[S+]([O-])C(c1ccccc1)c1ccccc1 (racemic) [(±)-modafinil] | – | – | – | – | – | – | – | – | – | METH self-administration (METH self-administration [1]; 300 mg/kg, very high dose, ref Reichel and See (2012)): significantly decreased
2 | CCCCN1[C@@H]2CC[C@H]1CC(OC(c1ccc(F)cc1)c1ccc(F)cc1)C2 (stereo partly drawn) [JHW 007, reference compound] | 0.20-0.23 | – | – | – | – | – | – | – | – | cocaine self-administration [2, 15]: effectively block; METH self-administration (METH self-administration [1]; [15]): effectively block
3 | Fc1ccc(C(SCCNCCCc2ccccc2)c2ccc(F)cc2)cc1 [JJC8-016, N-[2-([bis(4-fluorophenyl)methyl]thio)ethyl]-3-phenylpropan-1-amine] | – | 9 | significantly decreased | > 50 | without causing significant locomotor effects | significantly reduced | – | – | – | brain penetration [3]: good brain penetration; METH intake, LgA rats first hour (METH self-administration [5]; 30 mg/kg i.p., vs vehicle): significantly decreased; METH intake, ShA rats 1 h session (METH self-administration [5]; 30 mg/kg i.p., vs vehicle): significantly decreased; reduction of self-administration (METH self-administration [5]; LgA rats, 1 h time point (Supplemental Figure S2)): > 50%; intracranial self-stimulation (brain stimulation reward; ref Zhang et al, 2017): without affecting; cocaine self-administration ([2]; ref Zhang et al, 2017): effectively inhibited; affinity for sigma-1 receptors (sigma-1 receptors): high affinities; cocaine-induced locomotion [7]: effectively inhibited; cocaine-induced reinstatement [8]: effectively inhibited; locomotor activity (locomotion [9]; ref Zhang et al, 2017): without affecting; sucrose self-administration [10]: reduce
4 | [O-][S+](CCN1CCN(CC(O)Cc2ccccc2)CC1)C(c1ccc(F)cc1)c1ccc(F)cc1 (stereo not drawn) [JJC8-088, 1-[4-(2-[(bis[4-fluorophenyl]methyl)sulfinyl]ethyl)piperazin-1-yl]-3-phenylpropan-2-ol] | > 100 | 39 | – | – | increased | increased | 2.53 | very little | nearly undetectable | t1/2 in mouse liver microsomes [13]: 12.9 min; levels in both brain and plasma ([14]; 10 mg/kg i.p., 30 min and 2 h): low levels; METH intake, LgA rats entire 6 h session (METH self-administration [5]; all doses tested i.p. (3, 10, 30 mg/kg)): did not affect; METH intake, LgA rats first hour (METH self-administration [5]; [18]): did not significantly change; METH intake, ShA rats 1 h session (METH self-administration [5]; [18]): did not significantly change; Ki (sigma-1 receptors; read-out: Ki, sigma1 receptors): 336 nM
5 | CC(O)CN1CCN(CCSC(c2ccc(F)cc2)c2ccc(F)cc2)CC1 (stereo not drawn) [JJC8-089, 1-[4-(2-[(bis[4-fluorophenyl]methyl)thio]ethyl)piperazin-1-yl]propan-2-ol] | 0.24 | 14 | significantly decreased | > 50 | without causing significant locomotor effects | significantly reduced | 16.7 | 7.6 ± 0.3 nmol/g | 3.6 ± 0.7 nmol/g | Kp ([14]; brain/plasma, ip, 10 mg/kg): 8 to 9; METH intake, LgA rats first hour (METH self-administration [5]; [18]): only observed a group effect; METH intake, ShA rats 1 h session (METH self-administration [5]; [18]): only observed a group effect; affinity for sigma-1 receptors (sigma-1 receptors): high affinities
6 | CC(O)CN1CCN(CC[S+]([O-])C(c2ccc(F)cc2)c2ccc(F)cc2)CC1 (stereo not drawn) [JJC8-091, 1-[4-(2-[(bis[4-fluorophenyl]methyl)sulfinyl]ethyl)piperazin-1-yl]propan-2-ol] | – | 126 | significant reduction | – | without causing significant locomotor effects | significantly reduced | 289 | 0.45 ± 0.18 nmol/g | 0.30 ± 0.015 nmol/g | METH intake, LgA rats entire 6 h session (METH self-administration [5]; 10 mg/kg i.p., vs vehicle): significant reduction; METH intake, LgA rats entire 6 h session (METH self-administration [5]; 56 mg/kg i.p., vs vehicle): significant reduction; METH intake, LgA rats first hour (METH self-administration [5]; 56 mg/kg i.p., vs vehicle): decreased; METH intake, ShA rats 1 h session (METH self-administration [5]; 56 mg/kg i.p., vs vehicle): decreased
7 | NC(=O)C[S@@+]([O-])C(c1ccccc1)c1ccccc1 [R-MOD, [R]-2-[(diphenylmethyl)sulfinyl]acetamide, reference compound] | – | 55 | – | > 50 | did not alter | did not alter | – | – | – | METH intake, LgA rats first hour (METH self-administration [5]; [19]): significantly decreased; METH intake, ShA rats 1 h session (METH self-administration [5]; [19]): significantly decreased; METH intake, LgA rats entire 6 h session (METH self-administration [5]; 100 mg/kg i.p., vs vehicle (p = 0.058)): nonsignificant; brain stimulation reward (brain stimulation reward; [20]): enhanced; locomotion (locomotion [9]; [20]): increased
